# PREPL inh: inhibitors of human prolyl oligopeptidase-like enzyme PREPL. Q4J6C6. recombinant PREPL, fluorescence polarization activity-based probe. inhibition, % at 5.96 µM. actives 0.68% (n = 320,000). AID 2751; in the data active = inhibition above about 43%
# UBC13 polyUb: blocks human UBC13 polyubiquitin chain formation. P61088. TR-FRET. inhibition, % at 20 µM. actives 0.47% (n = 330,000). AID 485273; in the data active = inhibition above about 45%, passing the limit was not always enough
# Target sequence (P61088 whole entry, looked up): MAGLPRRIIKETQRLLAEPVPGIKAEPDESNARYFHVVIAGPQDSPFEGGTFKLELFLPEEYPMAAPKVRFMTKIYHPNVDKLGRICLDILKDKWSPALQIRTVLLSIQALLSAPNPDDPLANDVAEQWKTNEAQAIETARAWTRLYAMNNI
# UCH37 DUB inh: human UCH37 deubiquitinating enzyme inhibition; actives 0.33% (n = 330,000); inhibition, % (concentration not given with the values); Q9Y5K5; AID 588478; purified proteasome/UCH37, Ub-AMC cleavage fluorescence;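 active = mean inhibition over replicate wells above about 20%, limit read from the data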
#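 Test system – human UCH37 enzyme supplied as purified proteasome complex · Incubation – 30 min preincubation with enzyme, 25 min cleavage at room temperature · Detection – AMC fluorescence from Ub-AMC cleavage, excitation 355 nm, emission 460 nm · Benchmarks – no-proteasome wells (full inhibition) and compound-free wells (no inhibition)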
# Apaf-1 inh: blocks human Apaf-1 apoptosome activity. O14727. reconstituted apoptosome caspase-3 activity, DEVD-Rh110 fluorescence. inhibition, % at 20 µM. actives 0.71% (n = 330,000). AID 489030; active = inhibition of at least 40% at 20 µM
#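 System – cell-free apoptosome with Apaf-1, procaspase-3 and caspase-9 · Buffer or medium – pH 7.5 Hepes buffer with CHAPS, BSA, DTT · Also added – cytochrome c with DEVD-Rh110 · Times – 30 min compound preincubation, 50 min activation, room temperature · Technique – Rh110 fluorescence intensity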
# A number is an active result; . = inactive; / = no result shown; ! = not active in a repeat. Sampled rows, rich in hits. Any-hit rate of the full collection: about 1.5%.
SMILES,PREPL inh,UBC13 polyUb,UCH37 DUB inh,Apaf-1 inh
O=C(CNc1ccc2ccccc2c1)NN=Cc1ccncc1,/,/,.,/
Cc1cc(=O)n2[nH]c(N)c(N=Nc3ccccc3)c2n1,.,/,.,/
Clc1cc(Br)ccc1OCCOCCN1CCOCC1,.,.,29.3,.
Cc1ccccc1CS(=O)(=O)CCC(=O)NCCCN1CCN(c2ccccc2F)CC1,.,.,33,.
Cc1ccc2c(c1)C(=NOC(=O)c1ccc(F)cc1)CCS2,/,/,.,/
CCC1(CC)NC(=O)NC1=O,.,.,32,.
CCOc1cc(/C=C2\SC(=O)N(CC(=O)Nc3ccccc3F)C2=O)cc([N+](=O)[O-])c1O,.,.,23,.
COC(=O)CCC(=O)OC1(C)C(=O)C=C2C=C(C3CC3)N(c3ccccc3)C=C2C1=O (stereo not drawn),47,.,.,.
O=C(COc1cccc([N+](=O)[O-])c1)NN=Cc1ccco1,/,/,.,/
Cc1nn(C(=O)CN2C(=O)c3ccccc3C2=O)c(C)c1Br,.,.,27.9,.
COc1cc(C=NNc2ccccc2[N+](=O)[O-])cc(OC)c1O,/,/,.,/
CC(=O)c1cccc2c(O)c(C3=Nc4ccccc4C3=O)[nH]c12,.,.,28,.
O=C(C=NO)Nc1ccccc1,/,/,.,/
C#CCOCCOCCOCCNc1nc(N2CCN(C(=O)CCCCCCCCCCNC(=O)[C@H](CCCCN)n3cc(C)nn3)CC2)nc(N2CCN(C(=O)CCCCCCCCCCNC(=O)[C@H](CCCCN)n3cc(CCCC(=O)O)nn3)CC2)n1,.,113.6,.,62.7
COc1cc(C=NNC(=O)CSc2ccccn2)ccc1O,/,/,.,/
COC(=O)NN=Cc1ccc(-c2ccc(Cl)cc2Cl)o1,/,/,.,/
O=C(NN=Cc1sc(=O)[nH]c1-[n+]1ccccc1)c1ccccc1[O-],/,/,20,/
O=C(CSc1nnc(SCc2ccc(Cl)cc2)s1)c1ccc2c(c1)OCO2,.,.,22,.
CN1CCN(CCC(=O)N2c3ccccc3Sc3ccc(C(F)(F)F)cc32)CC1,.,.,.,.
CC(=O)[C@H]1[C@H](c2cccc(Cl)c2)C(C#N)(C#N)[C@@H]2c3ccccc3C=CN21,.,.,/,56
CC(=NNC(=O)Cc1ccc(O)cc1)c1cccnc1,/,/,.,/
Cc1nc(SCc2ccc(O)c([N+](=O)[O-])c2)c([N+](=O)[O-])[nH]1,.,.,20,.
CNc1nc2cc([N+](=O)[O-])c([N+](=O)[O-])cc2nc1NC,.,/,41,/
COc1ccc(CC2=C(O)c3ccccc3C(=O)C2=O)cc1,.,.,.,.
COc1cccc(-c2cc(C(=O)N3CCc4ccccc4C3)no2)c1,.,.,22,.
SMILES,PREPL inh,UBC13 polyUb,UCH37 DUB inh,Apaf-1 inh
CC(/C=C/C=C/c1ccccc1)=N\NC(=O)c1cccnc1,.,.,/,.
O=C1C(=O)c2ccccc2C(O)=C1CCCCl,.,.,/,83
COc1ccc(-c2cc(-c3c(O)c(OC)c4occc4c3OC)[nH]n2)cc1OC,50.9,.,.,.
CCN1CCN(S(=O)(=O)c2ccc(C(=O)Nc3sc4c(c3C(N)=O)CCN(CC)C4)cc2)CC1,.,.,.,.
O=C(Nc1ccc(Oc2ccccc2)cc1)C1CCN(c2c3c(nc4ncnn24)CCC3)CC1,.,.,.,41.0
CC1CCCN(C(=O)c2ccc3ncsc3c2)C1 (stereo not drawn),/,.,.,.
Cc1cccc(NCc2cc(Cl)ccc2O)n1,.,.,.,.
CN(C)c1ccc(C(=O)c2ccccc2C(=O)O)c(O)c1,.,.,23,.
COc1ccccc1C=NNC(=O)c1ccc(COc2ccc(C)c(C)c2)o1,/,/,.,/
CC(Cl)c1cc(-c2ncc(C(F)(F)F)cc2Cl)no1 (stereo not drawn),.,.,29.5,.
CCN(CC)c1ccc(C=NNS(=O)(=O)c2ccc(C)c([N+](=O)[O-])c2)cc1,/,/,.,/

# Screens (PubChem BioAssay)
